This excerpt belongs to a sample that is enriched for hits.
FLuc inhib CS: firefly luciferase enzyme inhibitors, primary screen, artefact control for luciferase-based inhibitor screens, biochemical, luminescence, ATPLite; hit rate 1.5% among 200,000; AID 1006, 2008; 10 min; inhibition, % at 10 µM;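 active = inhibition above about 50% when tested at 10 µM, limit read from the data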
ABCG2 block: ABCG2 efflux pump inhibitors, primary screen, multiplex with ABCB1, IgMXP3 cells, flow cytometry | Broad substrate specificity ATP-binding cassette transporter ABCG2 (Homo sapiens), Q9UNQ0 | JC-1 efflux | inhibition, % at 6.6 µM | hit rate 0.1% among 190,000;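 active = inhibition above 80%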;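 note: 0% = DMSO and 100% = nicardipine control wells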
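Incubation: cells with compound and JC-1, 10 min at 25 °C, rotating, no wash / Test system: IgMXP3 (ABCG2) plus far-red-tagged CCRF-Adr (ABCB1) cells / Compound dosing: one concentration, 6.6 µM final / Also added: JC-1 fluorescent substrate / Evaluation: efflux inhibition in percent versus controls / Detection: flow cytometry, 530 nm JC-1 signal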
ABCB1 block: ABCB1 efflux pump inhibitors, primary screen, cell-based, multiplex, flow cytometry, ABCG2 counter-screen. inhibition, % at 6.6 µM. CCRF-Adr cells, JC-1 efflux. hit rate 0.067% among 190,000; in the data active = inhibition above about 40%;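 note: 0% = vehicle and 100% = reference inhibitor; higher value means more JC-1 retained so stronger ABCB1 efflux block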
ABCB6 inh MLPCN: ABCB6 transporter inhibitors, primary screen, K562-ABCB6 cells, flow cytometry, MLPCN library; ATP-binding cassette sub-family B member 6 (Homo sapiens), Q9NP58; K562-ABCB6 porphyrin accumulation, 1 h; stronger effect = lower value; fluorescence ratio to DMSO, % at 10 µM; hit rate 0.19% among 360,000; AID 602162, 2011;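 active = fluorescence ratio to DMSO below 75%, the collection mean minus 3 SD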;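 note: signal is porphyrin accumulated inside mitochondria; 100% equals median channel fluorescence of DMSO control wells; lower ratio means ABCB6 inhibition with less porphyrin fluorescence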
Diaph act CS: compounds boosting diaphorase resazurin reduction – biochemical, uHTS, resorufin fluorescence, counter-screen for diaphorase-coupled primary assays, primary screen | Diaphorase/resazurin coupled assay, 16 min; stronger effect = higher value; 1 = vehicle wells, 0 = NADH-free wells | activation factor at 20 µM | hit rate 0.005% among 190,000 | AID 1229, 2008;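 active = diaphorase activity raised at least twofold by the compound at 20 µM; inactive = activation factor below 2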
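Assay system: Purified diaphorase enzyme from Clostridium kluyveri | Amount: Enzyme 0.07 U/mL final | Dosing: Compound 20 µM once, DMSO 1% | Timing: 16 min reaction at room temperature | Detection: Fluorescence, excitation 544 nm and emission 590 nm | Evaluation: Higher resorufin formation from activation or reduction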
FLuc act counter: FLuc activators, initial screening, artefact control for FLuc-dependent activation tests, biochemical, ATPlite luminescence; ATPlite luciferase biochemical, 10 min; 0 = ATP-free wells, 1 = DMSO control; activation factor at 10 µM; 200,000 tested, under 10 active; AID 1027, 2008;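 active = luciferase activation factor, scaled between plate controls, of at least 2 with compound at 10 µM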
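test system = cell-free luciferase reagent | medium = PBS as buffer for the ATP substrate | dosing = test compounds dosed from 2 mM stocks in 100% DMSO | incubation = 10 min at ambient temperature | detection = luminescence measurement of luciferase light output | benchmarks = low control with PBS replacing ATP, high control enzyme plus ATP without compound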
ABCB1 single pt: ABCB1 efflux pump inhibitors, confirmation, cell-based, single point, ABCG2 counter-screen; shares compounds with ABCG2 block; CCRF-Adr cells, JC-1 efflux, flow cytometry; inhibition, % at 6.6 µM; hit rate 7% among 270;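 active = inhibition of pump activity above 50%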;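 note: 0% = DMSO and 100% = nicardipine full pump inhibition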
ABCG2 single pt: ABCG2 efflux pump inhibitors, confirmation, single point, IgMXP3 cells, ABCB1 counter-screen paired; shares compounds with ABCG2 block; hit rate 6% among 270; inhibition, % at 6.6 µM; JC-1 efflux, flow cytometry; AID 1453, 2008;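 active = inhibition above 50%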;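 note: 0% = DMSO wells and 100% = nicardipine pump inhibitor wells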
IgMXP3 autofluor: compound autofluorescence in ABCG2-expressing IgMXP3 cells, confirmation, artefact control for ABC transporter inhibitor project, cell-based, 488/530 nm, flow cytometry. compound autofluorescence 488/530 nm; stronger effect = higher value. fluorescence at 6.6 µM. shares compounds with ABCG2 block. hit rate 30% among 270;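 active = fluorescence in ABCG2-expressing cells above the plate's control-well mean plus 3 SD, cut at about 15 in these data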;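 note: median cell fluorescence with compound minus that of DMSO-treated control cells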
CCRF autofluor: compound autofluorescence in ABCB1-expressing CCRF-Adr cells, confirmation, artefact control for ABC transporter inhibitor project, cell-based, 488/530 nm, flow cytometry; compound autofluorescence 488/530 nm; stronger effect = higher value; hit rate 30% among 270; fluorescence at 6.6 µM; shares compounds with ABCG2 block;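 active = fluorescence beyond the plate control mean plus 3 SD, with a fluorescence-to-maximum score over 2, cut at about 25 in these data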
An asterisk follows results filed as active; i = inactive; / = no result given.

SMILES	FLuc inhib CS	ABCG2 block	ABCB1 block	ABCB6 inh MLPCN	Diaph act CS	FLuc act counter	ABCB1 single pt	ABCG2 single pt	IgMXP3 autofluor	CCRF autofluor
Cc1ccc(-c2c(C(=O)NCc3ccc(F)cc3)oc(=O)c3ccccc23)cc1	-2	83*	27	97	0.7	1	9	27	5.3	9.9
N#C/C(=N/Nc1ccc([N+](=O)[O-])cc1)C(=N)N1CCCCC1	13	0	0	103	0.9	0.9	/	/	/	/
COCc1c(C(=O)NC2CCCCC2)sc2cccc(F)c12	/	/	/	98	/	/	/	/	/	/
COc1ccc(/C=N/NC(=O)c2ccccc2F)cc1CN1CCN(c2ccc(F)cc2)CC1	-4	24	52*	101	0.9	1	31	7	0.36	-2.3
O=[N+]([O-])c1ccc(OCCN2CCCCCC2)cc1	-4	81*	0	95	1	1	0	3	0.21	5.8
CCCCCN(C(=O)CCC(=O)OCc1ccccc1F)c1c(N)n(CCCC)c(=O)[nH]c1=O	/	/	/	93	/	/	/	/	/	/
Cc1ccc2nc(/C(C#N)=C\c3ccc([N+](=O)[O-])o3)[nH]c2c1	-2	0	61*	893	0.7	1	11	24	42*	47*
O=C1Nc2ccc(Br)cc2C1(O)c1ccc(F)cc1 (centres undefined)	/	/	/	93	/	/	/	/	/	/
CCNC(=O)Cn1c(=O)c(=O)n(Cc2ccccc2)c2ccc(Cl)cc21	-6	95*	1	98	1.1	1.1	-4	4	2.6	27*
CC(C)c1ccc(C(=O)NC2=NCCS2)cc1	84*	19	1	102	1	0.2	/	/	/	/
O=C(COC(=O)c1ccccc1Br)Nc1cc(S(=O)(=O)N2CCOCC2)ccc1N1CCCC1	-11	11	13	95	0.7	1.1	/	/	/	/
CN(C)c1ccc(P(=O)(Nc2cccc(C(F)(F)F)c2)N2CCOCC2)c(NC(=O)c2cccs2)c1 (centres undefined)	-6	19	51*	92	0.8	1.1	75*	26	-2.2	-4.6
COCCNC(=O)c1ccc(Cl)c(S(=O)(=O)Nc2cccc(C)c2C)c1	/	/	/	100	/	/	/	/	/	/
O=C(NCc1ccccc1)C1c2ccccc2OCC(=O)N1Cc1ccc2c(c1)OCO2 (centres undefined)	/	/	/	100	/	/	/	/	/	/
O=C(Nc1ccccc1)Nc1cc([N+](=O)[O-])ccc1F	0	11	1	88	0.8	1	/	/	/	/
CCOC(=O)C1(CCOc2ccccc2)CCN(Cc2cccc(OC)c2OC)CC1	/	/	/	99	/	/	/	/	/	/
COc1ccc(OCc2nc3ccccc3[nH]2)cc1	70*	/	/	101	1	0.3	/	/	/	/
